Common to all, as to type: functional
For assay [1], the system named is Mycobacterium tuberculosis. As to the kind of experiment: Antimycobacterial activity against drug-resistant Mycobacterium tuberculosis H37Rv ATCC 2517-infected hollow fiber system based in vitro pharmacokinetic-pharmacodynamic tuberculosis model assessed as rate constant for maximal bacterial growth.
The subject of assay [2] is Mycobacterium tuberculosis. As to the kind of experiment: Antimycobacterial activity against drug-resistant Mycobacterium tuberculosis H37Rv ATCC 2517-infected hollow fiber system based in vitro pharmacokinetic-pharmacodynamic tuberculosis model assessed as concentration needed to achieve 50% effect on maximal growth rate.
The test system of assay [3] is Mycobacterium tuberculosis. As to the kind of experiment: Antimycobacterial activity against drug-resistant Mycobacterium tuberculosis H37Rv ATCC 2517-infected hollow fiber system based in vitro pharmacokinetic-pharmacodynamic tuberculosis model assessed as sigmoidicity constant for drug effect on microbial growth.
The subject of assay [4] is Mycobacterium tuberculosis. As to the kind of experiment: Antimycobacterial activity against drug-resistant Mycobacterium tuberculosis H37Rv ATCC 2517-infected hollow fiber system based in vitro pharmacokinetic-pharmacodynamic tuberculosis model assessed as rate constant for maximal bacterial kill.
Assay [5] relates to Mycobacterium tuberculosis. The assay can be described thus: Antimycobacterial activity against drug-resistant Mycobacterium tuberculosis H37Rv ATCC 2517-infected hollow fiber system based in vitro pharmacokinetic-pharmacodynamic tuberculosis model assessed as concentration needed to achieve 50% maximal killing rate. Summed up:
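Hollow-fibre system at 37°C under 5% CO2, preconditioned with drug for 3 days. Log-phase bacilli (10 ml of 10^6 CFU/ml) went into the peripheral compartment. […] Drug levels were checked centrally. Peripheral samples were taken daily for 7 days, washed twice in saline and plated on 7H10 agar for CFU.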

Assay [6] has as its system Mycobacterium tuberculosis. As to the kind of experiment: Antimycobacterial activity against drug-resistant Mycobacterium tuberculosis H37Rv ATCC 2517-infected hollow fiber system based in vitro pharmacokinetic-pharmacodynamic tuberculosis model assessed as sigmoidicity constant for microbial killing.

One molecule from ChEMBL document CHEMBL1137651 (Antimicrob Agents Chemother, 2007) can be followed below.

On to `CO[C@H]1/C=C/O[C@@]2(C)Oc3c(C)c(O)c4c(O)c(c(/C=N/N5CCN(C)CC5)c(O)c4c3C2=O)NC(=O)/C(C)=C\C=C\[C@H](C)[C@H](O)[C@@H](C)[C@@H](O)[C@@H](C)[C@H](OC(C)=O)[C@@H]1C` [RIFAMPIN], for which the Kgmax in assay [1] was found to be 6.195 ×10⁻³ log10CFU/ml/hr. Further, the C50g in assay [2] is 2.019 mg/L. Also, the Hg in assay [3] turned out to be 4.542. Further, in assay [4], the Kkmax was 29.379 ×10⁻³ log10CFU/ml/hr. The C50k in assay [5] is recorded as 22.405 mg/L. In addition, in assay [6], the Hk is 45.326.
